This sample holds only a part of the variants without activity.
B1: tRNA (parent)
chain: GUUCCGUUGGCGUAAUGGUAACGCGUCUCCCUCCUAAGGAGAAGACUGCGGGUUCGAGUCCCGUACGGAACG

Variants of: B1
Assay: yeast fitness relative to wild type (ratio to wild type); higher = fitter; tRNA-Arg(CCU), competitive growth, 37 C, YPD
In short: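 Amplicons of the tRNA-Arg(CCU) gene were sequenced, 100-nucleotide paired-end, from the start population and from each end population of a pooled yeast competition. The competition, in six parallel replicates, lasted 24 hours in YPD at 37°C. Fitness relative to wild type was calculated from changes in genotype frequencies. Genotypes had to have ≥ 100 starting reads, and estimates < 0.5 were set to 0.5.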
For GUUCCGUUGGCGUAAUGGUAACGCGUCUCCCUCCUAAGGAGUAGACUGCGGGUUCGACAUCCGUACGGAACG [A42U G58C U59A C60U], the yeast fitness was 0.659. GUUCCGCUGGCGUAAUGGUAACGCGUCUCCCUCCUUAGGAGAAGACUGCCGGUUCGAGUACCAUACGGAACG [U7C A36U G50C C60A G63A] showed a yeast fitness of at most 0.5. For GUUCCGUUGGCGUAAUGGUAACGCGUCCCCCUCCUAAGGAGAAGACUGCGGGUUCGAGUCCGGUACGGAACG [U28C C62G], the yeast fitness was 0.724. GUUCCGUUGGCGUAAUGGUAACGCGUCUCAUUUCUACGGAGAAGACUGCGGGUUCGAGUCCCGUACGGAACG [C30A C31U C33U A37C] showed a yeast fitness of at most 0.5. With GUUCCGUUGGCGUCAUGGUAACGCGUCUCCUUCCUAAGGAGAAGACUGCAGGUUGGAGUCCAGUACGGAACG [A14C C31U G50A C55G C62A] the yeast fitness was at most 0.5. GUUCCGUUGGCGUGAUGGUAACGCCUCUCCCUCCUAAGGAGAAGACUGCGCGUUCGAGUUCCGUACAGAACG [A14G G25C G51C C60U G67A] gave a yeast fitness of at most 0.5. For GCUCCGUCGGCGUAAUGGUAACGCGUCUCCCUCAUAAGGAGCAGACUGCGGGUUCGAGUCCCGUACGCAACG [U2C U8C C34A A42C G68C], the yeast fitness was at most 0.5. For GUUCCGUUGGCGUAAUGGUUACGCGUCUCCCUCCUAAGGAGAAGACAGCGGGUUCGAGUCCCGUACGGUACG [A20U U47A A69U], the yeast fitness was 0.619. For GUUCCGAUGGCGUAAUGGUAACGCGUCUCCCUCAUAAGGAGAAGACUGCGGGUUCGAGUCCCGUACGGAACG [U7A C34A], the yeast fitness was 0.662. Variant GUUCCGUUGGCGUAAUGGUAUCGCGUCUCCCUCCUAAGGAGAAGACUGACGGUUCGAGUCCCGUACGGAACG [A21U C49A G50C] has a yeast fitness of at most 0.5. Variant GUUCCGUUGGCGUAAUCGUAACGCGUCUCCCUCCUAAGGAGAACACUGCGGGUUCGAGUCCCGUACGGAACG [G17C G44C] has a yeast fitness of 0.58. Work on GGUCCGUUGGCGUAAUGGUAACGCGACUCCCUCCUAAGGAGAAGACUGCGGGUUCGAGUCCCGUACGGAACG [U2G U26A] yielded a yeast fitness of 0.828. GUUCCCUUGGCGUAAUGGUAACGCGUCUCCCCCCUAAGGAGAAGACUGCGGGUUCGAGUCCCGUACGGAACG [G6C U32C] showed a yeast fitness of 0.994. For GUUCCGUUGACGUAAUCGUAACGCGUCCCGCUGCUAAGGAGAAGACUGCGGGUUCGAGUCACGUACGGUACG [G10A G17C U28C C30G C33G C61A A69U], the yeast fitness was at most 0.5. GUUUGGUUGGCGUAAUGGUAACGCGUCUGCGUCCUACGGAGAAGACUGCGGGUUCGGGUCCCGUAAGGAACG [C4U C5G C29G C31G A37C A57G C66A] showed a yeast fitness of at most 0.5. Variant GUUUCGUUGGCGUAAUGGUAACGCGUCUCCCUCCUAAGGAGAAGACCGCGGCUUCGAGUCACGUACGGAACG [C4U U47C G52C C61A] has a yeast fitness of at most 0.5. GUUUCGUUGGCGUAAUGGUAACGCGUCUCCCUCCUAAGGAGGAGACUGCGGGUUCGUGUCCCGUACGGAACG [C4U A42G A57U] gave a yeast fitness of 0.551. Variant GUUCCGUUGGCGCAAUGGUAACGCGUCUCCCUCCUAAGGAGAAGACUGCGGGUUCAAGUCCCGUAUGGAACG [U13C G56A C66U] has a yeast fitness of 0.696. GUUCUGUUGGCGUAAUGGUAACGCAUCUCCCUCCUAAGGAGAAGACUGCGGGUUCGAGUCCCGUACGGCACG [C5U G25A A69C] showed a yeast fitness of 0.728. Variant GUUCCGUUGGGGUAAUGGUAACGCGUCUCUCUCCUAAGAAGAAGCCUGUGGGUUCGAGUCCCGUACGGAACG [C11G C30U G39A A45C C49U] has a yeast fitness of 0.614. Work on GUUCCGUUGGCGUAUUGGUAACGCGUCUCCCUCCUUAGGAGAAGACUCCGGGUUCGAGUCCCGUAUGGAACG [A15U A36U G48C C66U] yielded a yeast fitness of at most 0.5. GUUCCGUUGGCAUAAUGGUAACGCGUGUCCCGCCUAAGGAGAAGACUGCGGGUUCGAGUCCCGUACGGAACG [G12A C27G U32G] gave a yeast fitness of at most 0.5. In the case of GUUCCCUUGGAGUAAUGGUAACGCGUCUCCCUCCUAAGGAGAAGACUCCGGGUUCGAGUCCCGUACGGAACG [G6C C11A G48C], the yeast fitness is reported as 0.627. Variant GUUCCGUUGGCGUAACGGUAACGCGUCUCCCUCCUAACGAGAAGACUGCGGGUUCGAGUCCCGUUUGGAACG [U16C G38C A65U C66U] has a yeast fitness of 0.569. GUUACGUUGGCGUACUGGUAACGCGUCUCCCUCCUAAGGAGAAGACUGCGGGUUCGAGUCCCGUACGGCACG [C4A A15C A69C] gave a yeast fitness of at most 0.5. GUUCCCUUGGGGUAAUGGUAACGCGUCUCCCUCCUAAGGAACAGACUGCCGGUUCGAGUCCCGUACGGAGCG [G6C C11G G41A A42C G50C A70G] showed a yeast fitness of at most 0.5. Variant GUUCCGUUGGCGUAAUGGUAACGCGUCUCCCUCCUCGGGAGAAGACUGAGGGUUCGAGUCCCGUACGGUACG [A36C A37G C49A A69U] has a yeast fitness of at most 0.5. For GUUCCGUUGGCGUAAUGGUAACGGGUCUCCCUCCUAAGGAGAAGACUGCGGGUUUGAGUCCCGUGCGGAACG [C24G C55U A65G], the yeast fitness was 0.546. Work on GUUCCGUUGGUGUAAUGGUAAAGCGUCUGCCUUCUAAGGAGAAGACUGCGGGUUCGAGUCCCGUACGGAACG [C11U C22A C29G C33U] yielded a yeast fitness of 0.519. Work on GUUCCGUUGGCGUAAUGGUAACGCGUCUCCCUCCUAAGCAGAAGACUGCGGGUUCGAGUCCCGUGCGGAUCG [G39C A65G A70U] yielded a yeast fitness of at most 0.5. Work on GUUCCGUUGGCGUAAUGGAAACGCGUCUCCCUCCUGAGGAGCAGACUGCGGGUUCGAGUCCCGUAAGGAACG [U19A A36G A42C C66A] yielded a yeast fitness of at most 0.5. In the case of GUUCCGUUGGCGUAAUGGUAACGCGUCUCCCUCCUAAGGAGUAGACUACGGGUCCGAGUCCCGUACGGAACG [A42U G48A U54C], the yeast fitness is reported as 0.696. For GUUGCGUUGGCGUAAUGGUAACGCGUCUCCCUCCUAAGGUGAAGACUGCGGGUUCGAGUCCAGUACGGAACG [C4G A40U C62A], the yeast fitness was 0.638. In the case of GUUCCGUUGGCGUAAUGGUAACGCGUCUCCCUCCUAAGGAGAAGACCGCGGGUUCGAGACCCGUACGGAACG [U47C U59A], the yeast fitness is reported as 0.961. GUUUCGUCGGCGUAAUGGUAACGCGUCUCCCUCCUAAGGAGCAGACUGCGGGUUCGAGUCCCGUACGGAACG [C4U U8C A42C] gave a yeast fitness of 0.539. For GUUCCGUUGGCGUAAUGGUAACGCGUCUCCCACCUAAGGAGUAGACUGCGGGUUCGAGUCGUGUACGGAACG [U32A A42U C61G C62U], the yeast fitness was 0.661. GUUCCAUUGGCGUAAUGGUAACGCGUCUCCCUCCUAAGGAGAAGACUGCGGGUUCGAGUCCCGUUCGGAACG [G6A A65U] gave a yeast fitness of 0.925. Variant GUUCCGUUGGCGUAAUGGUAACGGGUCUGCCUCCUAAGGAGAAGACUGCGGGUUCGAGUCCCGUACGGAACG [C24G C29G] has a yeast fitness of at most 0.5.

Source: the RNAGym collection of RNA variant scans (doi:10.1126/science.aae0568)
